How the values were obtained:
Plasmepsin II = Plasmepsin II (Plasmodium falciparum, UniProt P46925); test: Inhibitory activity against plasmepsin-2
How it was run: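 Activated Plm II proenzyme, 0.6–0.7 nM final, in 0.1 M sodium acetate pH 5.0 with 10% glycerin and 0.01% Tween-20. Inhibitor in DMSO, preincubated 4.5 min at 25 °C, then DABCYL/EDANS fluorogenic peptide substrate added (Km 0.75 μM). Fluorescence (ex 336/em 490 nm) followed over time. Five to six inhibitor concentrations, duplicate or triplicate. Ki by Williams–Morrison nonlinear fit.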

Cathepsin D = Cathepsin D (Homo sapiens, UniProt P07339); test: Compound was tested for the inhibitory activity against human liver cathepsin D
Cathepsin D, sequence (P07339 65-162 limits assumed): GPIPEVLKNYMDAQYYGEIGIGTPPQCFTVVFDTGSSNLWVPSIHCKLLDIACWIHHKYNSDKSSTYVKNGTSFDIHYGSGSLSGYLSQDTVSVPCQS
Cathepsin D, sequence (P07339 169-412 limits assumed): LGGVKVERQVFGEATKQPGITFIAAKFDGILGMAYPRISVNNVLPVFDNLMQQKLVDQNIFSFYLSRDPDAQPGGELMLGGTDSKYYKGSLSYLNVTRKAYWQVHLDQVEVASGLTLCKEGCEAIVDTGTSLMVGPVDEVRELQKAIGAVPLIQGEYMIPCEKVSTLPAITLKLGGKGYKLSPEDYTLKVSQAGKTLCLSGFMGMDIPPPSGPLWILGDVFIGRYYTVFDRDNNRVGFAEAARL
How it was run: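 Human liver cathepsin D, 0.7 nM final, in 0.1 M formic acid buffer pH 3.7. […] Fluorescence (ex 336/em 490 nm) followed over time. Ki obtained by nonlinear fit to the Williams–Morrison tight-binding equation.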

Plasmepsin II, sequence (P46925 whole entry): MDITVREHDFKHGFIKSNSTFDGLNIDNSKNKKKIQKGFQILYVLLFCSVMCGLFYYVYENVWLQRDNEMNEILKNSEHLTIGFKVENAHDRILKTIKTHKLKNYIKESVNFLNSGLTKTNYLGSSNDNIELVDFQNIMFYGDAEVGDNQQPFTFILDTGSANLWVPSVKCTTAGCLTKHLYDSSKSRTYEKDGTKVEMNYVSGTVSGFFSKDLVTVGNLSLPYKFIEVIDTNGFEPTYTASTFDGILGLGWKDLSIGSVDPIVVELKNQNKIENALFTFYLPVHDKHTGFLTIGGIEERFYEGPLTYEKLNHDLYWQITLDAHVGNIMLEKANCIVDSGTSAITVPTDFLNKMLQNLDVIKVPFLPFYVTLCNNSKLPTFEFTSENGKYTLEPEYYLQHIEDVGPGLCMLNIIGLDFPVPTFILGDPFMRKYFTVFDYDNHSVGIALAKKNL

| SMILES | Ki (Plasmepsin II) [nM] | Ki (Cathepsin D) [nM] |
| --- | --- | --- |
| Cc1ccc(C)c(OCC(=O)N[C@@H](Cc2ccccc2)[C@@H](O)CN(CCc2ccc3c(c2)OCO3)C(=O)CCN2C(=O)c3ccccc3C2=O)c1 | 300 |  |
| CN1CCC(C(=O)N(CCc2ccc3c(c2)OCO3)C[C@H](O)[C@H](Cc2ccccc2)NC(=O)COc2cccc(Cl)c2)CC1 | 2 | 5.8 |
| CC(=O)N1CCC(C(=O)N(CCc2ccc3c(c2)OCO3)C[C@H](O)[C@H](Cc2ccccc2)NC(=O)COc2cccc(Cl)c2)CC1 | 4 | 1.9 |
| COc1cc(C(=O)N[C@@H](Cc2ccccc2)[C@@H](O)CN(CCc2ccc3c(c2)OCO3)C(=O)CCN2C(=O)c3ccccc3C2=O)cc(OC)c1OCc1ccccc1 | 100 |  |
| COc1ccc(CCN(C[C@H](O)[C@H](Cc2ccccc2)NC(=O)COc2cccc(Cl)c2)C(=O)C2CCNCC2)cc1 | 4.3 | 63 |
| O=C(COc1cccc(Cl)c1)N[C@@H](Cc1ccccc1)[C@@H](O)CN(CCc1ccc2c(c1)OCO2)C(=O)CCN1C(=O)c2ccccc2C1=O | 220 |  |
| CC(=O)N1CCC(C(=O)N(CCc2ccc3c(c2)OCO3)C[C@H](O)[C@H](Cc2ccccc2)NC(=O)CNc2cccc(Cl)c2)CC1 | 3 | 1.3 |

Second part, the compound after the results:

| Ki (Plasmepsin II) [nM] | Ki (Cathepsin D) [nM] | SMILES |
| --- | --- | --- |
| 4.8 | 4.3 | COc1cc(C(=O)N[C@@H](Cc2ccccc2)[C@@H](O)CN(CCc2ccc3c(c2)OCO3)C(=O)C2CCN(C(C)=O)CC2)cc(OC)c1OCc1ccccc1 |
| 9 | 71 | COc1ccc(CCN(C[C@H](O)[C@H](Cc2ccccc2)NC(=O)c2cc(OC)c(OCc3ccccc3)c(OC)c2)C(=O)C2CCNCC2)cc1 |
| 2 | 9.8 | COc1ccc(CCN(C[C@H](O)[C@H](Cc2ccccc2)NC(=O)COc2cccc(Cl)c2)C(=O)C2CCN(C)CC2)cc1 |
| 4.1 | 58 | COc1ccc(CCN(C[C@H](O)[C@H](Cc2ccccc2)NC(=O)c2cc(OC)c(OCc3ccccc3)c(OC)c2)C(=O)C2CCN(C)CC2)cc1 |

Reference: ChEMBL document CHEMBL1132121, “Potent, low-molecular-weight non-peptide inhibitors of malarial aspartyl protease plasmepsin II” (J Med Chem, 1999)
